# What was measured:
# MCF7 [1] = experiment: Ratio of compound IC50 to F-Cpd5 IC50 for human MCF7 cells; format: functional, cell-based
# RPMI-8226 [2] = experiment: Ratio of compound IC50 to F-Cpd5 IC50 for human RPMI8226 cells; format: functional, cell-based
# Salmonella typhimurium [3] = experiment: Reduction of spontaneous mutagenesis in histidine-dependent Salmonella Typhimurium TA102 harboring histidine operon mutant assessed as inhibition of H2O2-induced formation of mutants from 150% to 100% of revertants after 48 hrs by Ames test; format: functional, organism-based, Salmonella enterica subsp. enterica serovar Typhimurium; details: Salmonella enterica, TA102, 48 h
# Procedure, shortened: (§1)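 S. typhimurium TA102 Ames test without metabolic activation. Single colony grown 15 h at 37 °C with shaking in LB with ampicillin (50 µg/ml) and tetracycline (2 µg/ml). Overnight culture mixed with compound at varied concentrations, with or without 3 mM H2O2, in 0.6% top agar at 42 °C. Poured onto minimal 0.2% glucose plates, incubated 48 h at 37 °C, revertants counted. Untreated revertant count set as 100%. At least three independent experiments.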
# [4] = Cytotoxicity against PMF after 72 hrs by MTT assay; design: species or system Mus musculus
# Procedure, shortened: (§2)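 RPMI 8226, MCF-7, LMTK and primary mouse fibroblasts (PMF) were seeded at ~2000 cells per well and preincubated 24 h at 37 °C, 5% CO2, in IMDM or RPMI 1640. Compounds were then added and cells incubated a further 72 h. Viable cells were quantified by MTT colorimetric assay, and the concentration giving 50% growth inhibition (IC50) was derived. Values are mean ± SD of at least three independent experiments.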
# MCF7 [5] = experiment: Cytotoxicity against human MCF7 cells after 72 hrs by MTT assay; format: functional, cell-based; details: MCF7, 72 h; procedure, shortened: as §2
# RPMI-8226 [6] = experiment: Cytotoxicity against human RPMI8226 cells after 72 hrs by MTT assay; format: functional, cell-based; details: RPMI-8226, 72 h; procedure, shortened: as §2
# Salmonella typhimurium [7] = experiment: Reduction of spontaneous mutagenesis in histidine-dependent Salmonella Typhimurium TA102 harboring histidine operon mutant assessed as concentration required to suppress 100% to 50% mutagenesis after 48 hrs by Ames test; format: functional, organism-based, Salmonella enterica subsp. enterica serovar Typhimurium; details: Salmonella enterica, TA102, 48 h; procedure, shortened: as §1
# [8] = Cytotoxicity against mouse LMTK cells after 72 hrs by MTT assay; format: cell-based; details: L-M(TK-); procedure, shortened: as §2
# Salmonella typhimurium [9] = experiment: Reduction of spontaneous mutagenesis in histidine-dependent Salmonella Typhimurium TA102 harboring histidine operon mutant assessed as inhibition of H2O2-induced formation of mutants from 100% to 50% of revertants after 48 hrs by Ames test; format: functional, organism-based, Salmonella enterica subsp. enterica serovar Typhimurium; details: Salmonella enterica, TA102, 48 h; procedure, shortened: as §1
# [10] = Cytotoxicity against PMF at 25 ug/ml after 72 hrs by MTT assay; details: mouse, PMF cells; read-out: INH
# Procedure, shortened: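 Cells (~2000 per well) were preincubated 24 h at 37 °C, 5% CO2, in IMDM or RPMI 1640, then exposed to compound for 72 h with MTT read-out. Where cytotoxicity was low, percent growth inhibition at the highest concentration tested was recorded instead of an IC50. Values are mean ± SD of at least three independent experiments.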
# [11] = Cytotoxicity against mouse LMTK cells at 30 uM after 72 hrs by MTT assay; format: cell-based
# [12] = Cytotoxicity against PMF at 25 ug/ml after 72 hrs by MTT assay; details: mouse
# MCF7 [13] = experiment: Ratio of IC50 for human MCF7 cellss to IC50 for human RPMI8226 cells; format: functional
compound,measurement,setting,value
O=C1C(F)=C(Nc2ccccc2)C(=O)c2c(F)c(F)c(F)c(F)c21,Ratio IC50,MCF7 [1],2
same,Ratio IC50,RPMI-8226 [2],2
CC(C)(C)NC1=C(F)C(=O)c2c(F)c(F)c(F)c(F)c2C1=O,Ratio IC50,MCF7 [1],2
same,Ratio IC50,RPMI-8226 [2],2
CCN(CC)C1=C(F)C(=O)c2c(F)c(F)c(F)c(F)c2C1=O,Ratio IC50,MCF7 [1],2
same,Ratio IC50,RPMI-8226 [2],2
O=C1C=C(SCCO)C(=O)c2c(F)c(F)c(F)c(F)c21,IC50,Salmonella typhimurium [3],12.7 µM
same,IC50,[4],30 µM
same,IC50,MCF7 [5],12.8 µM
same,IC50,RPMI-8226 [6],2.9 µM
same,IC50,Salmonella typhimurium [7],26.1 µM
same,IC50,[8],25 µM
same,Ratio IC50,RPMI-8226 [2],5.3
same,IC50,Salmonella typhimurium [9],23.5 µM
O=C1C(F)=C(N(CCO)CCO)C(=O)c2c(F)c(F)c(F)c(F)c21,Ratio IC50,MCF7 [1],13
same,IC50,Salmonella typhimurium [3],2.9 µM
same,IC50,[4],34 µM
same,IC50,MCF7 [5],7.5 µM
same,IC50,RPMI-8226 [6],5.1 µM
same,IC50,Salmonella typhimurium [7],275 µM
same,IC50,[8],52.7 µM
same,IC50,Salmonella typhimurium [9],45.3 µM
CCNC1=C(F)C(=O)c2c(F)c(F)c(F)c(F)c2C1=O,Ratio IC50,MCF7 [1],2
same,Ratio IC50,RPMI-8226 [2],2
O=C1C(F)=C(N2CCOCC2)C(=O)c2c(F)c(F)c(F)c(F)c21,Ratio IC50,MCF7 [1],13
same,IC50,Salmonella typhimurium [3],54 µM
same,"cytotoxicity at 72 h, 25 ug/ml",[10],45%
same,IC50,MCF7 [5],5.7 µM
same,IC50,RPMI-8226 [6],6 µM
same,IC50,Salmonella typhimurium [7],131 µM
same,Activity,[11],50%
same,IC50,[8],30 µM
same,activity at 25 ug/ml,[12],45%
same,IC50,Salmonella typhimurium [9],169 µM
O=C1C(F)=C(NCCO)C(=O)c2c(F)c(F)c(F)c(F)c21,Ratio IC50,MCF7 [1],13
same,IC50,Salmonella typhimurium [3],26 µM
same,IC50,[4],3.3 µM
same,IC50,MCF7 [5],5.8 µM
same,IC50,RPMI-8226 [6],1.2 µM
same,IC50,Salmonella typhimurium [7],54 µM
same,IC50,[8],11.7 µM
same,Ratio IC50,MCF7 [13],4.8
same,IC50,Salmonella typhimurium [9],44.9 µM
COC1=C(F)C(=O)c2c(F)c(F)c(F)c(F)c2C1=O,IC50,Salmonella typhimurium [3],2.8 µM
same,IC50,[4],8.9 µM
same,IC50,MCF7 [5],26.5 µM
same,IC50,RPMI-8226 [6],4 µM
same,IC50,Salmonella typhimurium [7],39 µM
same,IC50,[8],13.7 µM
same,IC50,Salmonella typhimurium [9],20 µM
COC1=C(OC)C(=O)c2c(F)c(F)c(F)c(F)c2C1=O,Ratio IC50,MCF7 [1],13
same,IC50,Salmonella typhimurium [3],38.3 µM
same,IC50,[4],18.9 µM
same,IC50,MCF7 [5],6 µM
same,IC50,RPMI-8226 [6],0.96 µM
same,IC50,Salmonella typhimurium [7],198 µM
same,IC50,[8],8.6 µM
same,Ratio IC50,MCF7 [13],6
same,IC50,Salmonella typhimurium [9],53.8 µM
CN(CCO)C1=C(F)C(=O)c2c(F)c(F)c(F)c(F)c2C1=O,Ratio IC50,MCF7 [1],13
same,IC50,Salmonella typhimurium [3],3.4 µM
same,IC50,[4],24.9 µM
same,IC50,MCF7 [5],2.4 µM
same,IC50,RPMI-8226 [6],5.6 µM
same,IC50,Salmonella typhimurium [7],37.6 µM
same,IC50,[8],44.5 µM
same,IC50,Salmonella typhimurium [9],30.2 µM
